For this assay, the target named is Monoacylglycerol lipase ABHD6 (Mus musculus) (UniProt Q8R2Y0). The assay can be described thus: liver ABHD6 blockade after oral dosing – gel-based competitive ABPP, fluorescence, mouse, powder samples, in vivo study for DAGLb inhibitor project, late-stage follow-up (AID 624077). The following applies: C57BL mice oral dosing, stronger effect = higher value. The procedure, abridged: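 Assay system: C57BL mouse liver membranes, ABHD6; also added: HT-01 probe, 1 µM final; timing: 4 h oral dose-to-liver-harvest, 30 min 37 °C probe labelling; technique: in-gel fluorescence after SDS-PAGE; benchmarks: high control vehicle-treated liver, low control blank-gel background; replication: one mouse per dose group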

Setting [1] is: measured here: ABHD6 inhibition at 1 mg/kg.
Where [2] appears, read: measured here: ABHD6 inhibition at 5 mg/kg.

Data on three compounds can be found in PubChem BioAssay AID624077 (The Scripps Research Institute Molecular Screening Center, 2012).

For orientation: inhibition means the share of the control response that was lost under treatment.

Monoacylglycerol lipase ABHD6 (Mus musculus), sequence (Q8R2Y0 whole entry, looked up): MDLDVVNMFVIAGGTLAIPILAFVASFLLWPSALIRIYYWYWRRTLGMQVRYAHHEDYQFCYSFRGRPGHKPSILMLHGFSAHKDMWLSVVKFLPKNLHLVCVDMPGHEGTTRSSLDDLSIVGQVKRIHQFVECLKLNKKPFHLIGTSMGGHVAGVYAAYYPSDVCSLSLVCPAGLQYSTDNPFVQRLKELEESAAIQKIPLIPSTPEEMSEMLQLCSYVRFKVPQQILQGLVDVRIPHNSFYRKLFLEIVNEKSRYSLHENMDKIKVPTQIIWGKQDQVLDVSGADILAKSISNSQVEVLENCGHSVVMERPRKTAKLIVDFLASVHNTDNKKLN

For `COc1ccccc1-c1ccc(-c2cn(C(=O)N3CCCCC3Cc3ccccc3)nn2)cc1` (centres undefined), the inhibition is 100%. Under setting [1], this compound returned an inhibition of 90%. For the same compound, under setting [2], the inhibition was 100%.
`COc1ccc(-c2ccc(-c3cn(C(=O)N4CCCCC4c4ccccc4)nn3)cc2)cc1` (centres undefined): the inhibition is 100%. Moreover, the inhibition under setting [1] was 70%. This compound also yielded an inhibition under setting [2] of 80%.
On to `O=C(N1CCCCC1Cc1ccccc1)n1cc(-c2ccc(-c3ccccc3)cc2)nn1` (centres undefined), for which the inhibition was 100%. The compound further yielded an inhibition under setting [1] of 100%. This compound also came in with an inhibition under setting [2] of 100%.
